Measurements taken from ChEMBL document CHEMBL2157999, “Potent small molecule Hedgehog agonists induce VEGF expression in vitro” (Bioorg Med Chem, 2012).
Active and inactive are the calls of the source. No cut-off for these calls is given here.

Experiments:
[1] = biological target: Sonic hedgehog protein (Mus musculus) (UniProt Q62226); assay: Activation of Shh pathway in mouse Shh-Light II cells assessed as induction of gli1 expression at 1 uM after 48 hrs by […] luminescence assay; assay type: functional, cell-based
Method in brief: (§1)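 Shh-Light II cells were given compounds from DMSO stocks (final DMSO 0.1%; top concentration 1000 nm) for 48 h, then PBS-washed and lysed. Gli reporter luminescence was measured by dual-luciferase and normalized to constitutive Renilla. EC50 came from a Hill-slope fit of RLU/s versus concentration. 2–4 independent experiments, each in technical triplicate.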

HUVEC [2] = assay: Induction of HUVEC proliferation after 48 hrs by BrdU-incorporation assay; assay type: functional, cell-based; details: Homo sapiens
Method in brief: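 HUVEC were seeded at 5000 cells/well. After 24 h the medium was swapped for a compound dilution series (≤0.5% DMSO) and incubated 48 h. BrdU incorporation was read by chemiluminescent ELISA.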

HUVEC [3] = assay: Induction of angiogenesis in HUVEC assessed as formation of cell sprouts after 48 hrs by 3D spheroid angiogenesis assay; details: Homo sapiens
HUVEC [4] = assay: Cytotoxicity against HUVEC up to 10 uM after 24 hrs by WST-1 assay; assay type: cell-based; details: human
Method in brief: (§2)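 HUVEC were seeded at 7500 cells/well and exposed to a compound concentration series (<0.5% DMSO) for 24 h. WST-1 was then added and incubated 24 h. Absorbance at 440 and 650 nm was read, and the absorbance difference was plotted against concentration.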

[5] = biological target: Sonic hedgehog protein (Homo sapiens) (UniProt Q15465); assay: Activation of Shh pathway in human foreskin fibroblasts assessed as increase in VEGF expression at 0.1 to 1 uM after 48 hrs by ELISA relative to control
Chain of Sonic hedgehog protein (Homo sapiens) (Q15465 24-197 limits assumed): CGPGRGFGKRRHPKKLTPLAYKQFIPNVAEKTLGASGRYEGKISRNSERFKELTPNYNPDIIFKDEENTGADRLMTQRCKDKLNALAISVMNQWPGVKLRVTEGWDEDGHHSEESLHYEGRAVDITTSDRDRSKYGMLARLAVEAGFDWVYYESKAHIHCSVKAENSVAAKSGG
Method in brief: (§3)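 Primary foreskin fibroblasts were plated in DMEM with 10% FBS for 24 h, washed free of nonadherent cells and reseeded at 14000 cells/well. After 72 h the medium was replaced with compound (0.1–1.0 µm range, <0.1% DMSO). Cells were held 48 h at 37 °C, 5% CO2. Three independent experiments.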

Sonic hedgehog protein = Sonic hedgehog protein (Mus musculus, UniProt Q62226); assay: Activation of Shh pathway in mouse Shh-Light II cells assessed as induction of gli1 expression after 48 hrs by […] luminescence assay; assay type: functional, cell-based; method in brief: as §1
Chain of Sonic hedgehog protein (Q62226 25-198 limits assumed): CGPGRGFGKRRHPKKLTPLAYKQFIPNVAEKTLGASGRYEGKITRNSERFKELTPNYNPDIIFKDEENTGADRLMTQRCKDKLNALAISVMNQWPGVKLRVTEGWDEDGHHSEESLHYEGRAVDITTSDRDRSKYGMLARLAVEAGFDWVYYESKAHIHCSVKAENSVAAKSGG

[6] = biological target: Sonic hedgehog protein (Homo sapiens) (UniProt Q15465); assay: Activation of Shh pathway in human foreskin fibroblasts assessed as induction of maximum VEGF expression at 1 uM after 48 hrs by ELISA relative to control; method in brief: as §3
[7] = biological target: Sonic hedgehog protein (Homo sapiens) (UniProt Q15465); assay: Activation of Shh pathway in human foreskin fibroblasts assessed as increase in VEGF expression after 48 hrs by ELISA; method in brief: as §3
HUVEC [8] = assay: Cytotoxicity against HUVEC after 24 hrs by WST-1 assay; assay type: cell-based; details: Homo sapiens; method in brief: as §2
[9] = biological target: Sonic hedgehog protein (Homo sapiens) (UniProt Q15465); assay: Activation of Shh pathway in human foreskin fibroblasts assessed as induction of maximum VEGF expression at 0.5 uM after 48 hrs by ELISA relative to control; method in brief: as §3
[10] = Ratio of compound IC50 to SAG IC50 for HUVEC; assay type: ADME, cell-based; details: human, HUVEC cells; read-out: Ratio IC50

Row | Structure (SMILES) | Activity [1] | Activity (HUVEC [2]) | Activity (HUVEC [3]) | also measured
1 | N#Cc1ccc(CN(C(=O)c2sc3cc(F)ccc3c2Cl)C2CCNCC2)cc1 | inactive | inactive | inactive | 
2 | CN[C@H]1CC[C@@H](N(Cc2cccc(-c3ccncc3)c2)C(=O)c2sc3ccccc3c2Cl)CC1 |  | inactive | inactive | Activity (HUVEC [4]): Non-toxic; fold change (FC) [5]: 7; EC50 (Sonic hedgehog protein): 61.8 nM; Activity [6]: 23.8 pg/mL; Activity [7]: Dose-dependent effect
3 | CC(=O)Nc1ccc(CN(C(=O)c2sc3cc(F)ccc3c2Cl)C2CCNCC2)cc1 | inactive | inactive | inactive | 
4 | CN[C@H]1CC[C@H](N(Cc2cccc(-c3ccncc3)c2)C(=O)c2[nH]c3ccccc3c2Cl)CC1 |  | inactive | inactive | Activity (HUVEC [4]): Non-toxic; EC50 (Sonic hedgehog protein): 118 nM
5 | CN[C@H]1CC[C@H](N(Cc2cccc(-c3ccncc3)c2)C(=O)c2sc3ccccc3c2Cl)CC1 |  | inactive | inactive | Activity (HUVEC [4]): Non-toxic; fold change (FC) [5]: 7; IC50 (HUVEC [8]): 22000 nM; EC50 (Sonic hedgehog protein): 8.8 nM; Activity [9]: 29.6 pg/mL; Activity [7]: Dose-dependent effect
6 | O=C(c1sc2ccccc2c1Cl)N(Cc1ccco1)C1CCNCC1 | inactive | inactive | inactive | 
7 | CN[C@H]1CC[C@H](N(Cc2cccc(-c3ccncc3)c2)C(=O)c2sc3cccc(Cl)c3c2Cl)CC1 |  | inactive | inactive | Activity (HUVEC [4]): Non-toxic; fold change (FC) [5]: 7; IC50 (HUVEC [8]): 250000 nM; EC50 (Sonic hedgehog protein): 21.9 nM; selectivity ratio [10]: 10; Activity [6]: 32.4 pg/mL; Activity [7]: Dose-dependent effect
8 | CC(=O)Nc1ccc(CN(C(=O)c2sc3cccc(Cl)c3c2Cl)C2CCNCC2)cc1 | inactive | inactive | inactive | 
9 | CN[C@H]1CC[C@H](N(Cc2cccc(-c3ccncc3)c2)C(=O)c2sc3cc(F)ccc3c2Cl)CC1 |  | inactive | inactive | Activity (HUVEC [4]): Non-toxic; fold change (FC) [5]: 7; EC50 (Sonic hedgehog protein): 176 nM; Activity [6]: 32.2 pg/mL; Activity [7]: Dose-dependent effect
10 | O=C(c1sc2cccc(Cl)c2c1Cl)N(Cc1ccco1)C1CCNCC1 | inactive | inactive | inactive | 
11 | Cc1c(C(=O)N(Cc2cccs2)C2CCNCC2)oc2ccccc12 | inactive | inactive | inactive | 
12 | CC(=O)Nc1ccc(CN(C(=O)c2oc3ccccc3c2C)C2CCNCC2)cc1 | inactive | inactive | inactive | 
13 | CN[C@H]1CC[C@@H](N(Cc2cccc(-c3ccncc3)c2)C(=O)c2sc3cccc(Cl)c3c2Cl)CC1 |  | inactive | inactive | Activity (HUVEC [4]): Non-toxic; EC50 (Sonic hedgehog protein): 7.6 nM
14 | N#Cc1ccc(CN(C(=O)c2sc3cccc(Cl)c3c2Cl)C2CCNCC2)cc1 | inactive | inactive | inactive | 
15 | Cc1c(C(=O)N(Cc2ccco2)C2CCNCC2)oc2ccccc12 | inactive | inactive | inactive | 
16 | O=C(c1sc2ccccc2c1Cl)N(Cc1cccs1)C1CCNCC1 | inactive | inactive | inactive | 
17 | N#Cc1ccc(CN(C(=O)c2sc3ccccc3c2Cl)C2CCNCC2)cc1 | inactive | inactive | inactive | 
18 | O=C(c1sc2cc(F)ccc2c1Cl)N(Cc1ccco1)C1CCNCC1 | inactive | inactive | inactive | 
19 | CN[C@H]1CC[C@H](N(Cc2cccc(-c3ccncc3)c2)C(=O)c2ccc(-c3ccccc3)o2)CC1 |  | inactive | inactive | Activity (HUVEC [4]): Non-toxic; EC50 (Sonic hedgehog protein): 53.8 nM
20 | O=C(c1sc2ccccc2c1Cl)N(Cc1ccnc2ccccc12)C1CCNCC1 | inactive | inactive | inactive | 

More lines, main results first:

Row | Activity [1] | Structure (SMILES) | Activity (HUVEC [2]) | Activity (HUVEC [3]) | also measured
21 | inactive | CC(=O)Nc1ccc(CN(C(=O)c2sc3ccccc3c2Cl)C2CCNCC2)cc1 | inactive | inactive | 
22 | inactive | O=C(c1sc2cccc(Cl)c2c1Cl)N(Cc1cccc(-c2ccncc2)c1)C1CCNCC1 | inactive | inactive | 
23 | inactive | O=C(c1sc2cc(F)ccc2c1Cl)N(Cc1cccc(-c2ccncc2)c1)C1CCNCC1 | inactive | inactive | 
24 | inactive | CCOc1cc(C(=O)N(Cc2cccc(-c3ccncc3)c2)[C@H]2CC[C@H](NC)CC2)cc(OCC)c1OCC | inactive | inactive | 
25 | inactive | CN[C@H]1CC[C@H](N(Cc2ccncc2)C(=O)c2sc3ccccc3c2Cl)CC1 | inactive | inactive | 
26 | inactive | O=C(c1sc2ccccc2c1Cl)N(Cc1cccc(Br)c1)C1CCNCC1 | inactive | inactive | 
27 | inactive | CN[C@H]1CC[C@H](N(Cc2cccc(-c3ccncc3)c2)C(=O)c2oc3ccccc3c2C)CC1 | inactive | inactive | 
28 | inactive | CN[C@H]1CC[C@H](NCc2cccc(-c3ccncc3)c2)CC1 | inactive | inactive | 
29 | inactive | CN[C@H]1CC[C@H](N(Cc2cccc(-c3ccncc3)c2)C(=O)c2cc3ccccc3s2)CC1 | inactive | inactive | 
30 | inactive | O=C(c1sc2ccccc2c1Cl)N(Cc1cccc(-c2ccncc2)c1)C1CCNCC1 | inactive | inactive | 
31 | inactive | CN[C@H]1CC[C@H](N(Cc2cccc(-c3ccncc3)c2)C(=O)c2sc3cc(Cl)ccc3c2Cl)CC1 | inactive | inactive | 
32 | inactive | CN[C@H]1CC[C@H](N(Cc2ccnc3ccccc23)C(=O)c2sc3ccccc3c2Cl)CC1 | inactive | inactive | 
